An excerpt weighted towards active compounds, which were near 9.6% of everything screened.
MT stabilize HCS: microtubule stabilization, imaging screen. HeLa tubulin immunostaining HCS, 24 h; share of cells brighter than vehicle mean+2SD. % tubulin-high responders, % at 10 µM. actives 0.83% (n = 200,000). AID 2205;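 active = plate Z-score above 3 for both tubulin-high and condensed-nucleus cell shares, with cell loss under 80%, at 10 µM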;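 note: anti alpha tubulin signal scored within the nucleus-defined area of each cell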
L major viab: Leishmania major promastigote growth inhibition | Leishmania major promastigotes, resazurin fluorescence viability | inhibition, % at 10 µM | actives 9% (n = 200,000) | AID 1063; in the data active = inhibition above about 50%;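 note: promastigotes grown with compound for 44 hours at 28 °C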
Ba/F3 V617F tox: reduce viability of Ba/F3 cells dependent on JAK2V617F; actives 1.1% (n = 220,000); Ba/F3 EpoR-JAK2V617F viability, ATP luminescence; inhibition, % at 5.6 µM;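 active = inhibition above the campaign mean plus 3 SD over all tested compounds, cut at about 24% in these data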;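 note: cytokine-independent growth of Ba/F3 cells driven by EpoR plus mutant JAK2; 0% = DMSO-treated cells and 100% = JAK inhibitor I control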
BaF3 tox: reduces parental Ba/F3 cell viability, JAK2V617F counter-screen. CellTiter-Glo ATP luminescence. inhibition, % at 5.6 µM. actives 1.1% (n = 220,000). AID 1486;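 active = inhibition above a per-campaign cutoff, the mean inhibition of all tested compounds plus 3 SD, cut at about 27% in these data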;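 note: 0% = DMSO wells and 100% = JAK Inhibitor I control wells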
APP transl inh: APP translation inhibition; actives 0.82% (n = 190,000); inhibition, % at 2 µM; AID 1285; SH-SY5Y APP 5'UTR-luciferase reporter, luminescence;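 active = inhibition above a set limit, derived from the sample mean plus 3 SD, cut at about 45% in these data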
bCat nuc transl: modulators of beta-catenin nuclear translocation. HeLa beta-catenin nuclear translocation, immunofluorescence imaging. nuclear translocation activity, % at 5 µM. actives 0.3% (n = 190,000). AID 1665;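 active = nuclear translocation activity above 50% at 5 µM, with a well cell count of 50 or more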;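 note: per-cell ratio of nuclear to cytoplasmic median beta-catenin stain intensity; plate controls were DMSO negative control for no effect and GSK-3 inhibitor IX positive control for full effect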
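assay system = human HeLa cells, endogenous beta-catenin | times = compound treatment 24 h, 37°C, 5% CO2 | detection = Anti-beta-catenin immunofluorescence on PFA-fixed, Triton-permeabilized cells, DAPI nuclei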
* hit, by the source's call; . = no result shown.

SMILES | MT stabilize HCS | L major viab | Ba/F3 V617F tox | BaF3 tox | APP transl inh | bCat nuc transl
Nc1c2ccccc2nc2ccccc12 | . | . | 61* | 36* | . | 4
CC(C)(C)c1cn(-c2ccc(Cl)cc2)c(=S)[nH]1 | 1 | -6 | -3 | 3 | -15 | .
S=C(NCc1ccccn1)Nc1ccc(Cl)cc1 | 2 | -4 | 4 | 2 | -11 | 3
O=C(NCCC1=CCCCC1)C(=O)NCC(c1ccco1)N1CCN(c2ccccc2F)CC1 (stereo not drawn) | 2 | 74* | -2 | 6 | 17 | 5
Cc1nn(-c2ccc(F)cc2)c(Cl)c1/C=N/NC(=O)c1cccc(S(=O)(=O)N2CCCC2)c1 | 2 | 55* | -1 | 6 | -9 | 1
Nc1n[nH]c(-c2ccc([N+](=O)[O-])cc2[N+](=O)[O-])n1 | 3 | 1 | -2 | 6 | 2 | -2
CSCCCNC(=O)c1ccc(OC2CCN(CCc3ccccc3)CC2)cc1 | 4 | 75* | -2 | 6 | -11 | 2
CCCc1cc(=O)oc2cc(OCC(=O)NCc3cccs3)ccc12 | 2 | 71* | 0 | 0 | -27 | -2
CN1C(=O)/C(=C\C(=O)c2cccs2)c2ccccc21 | 5 | 100* | 1 | 7 | 6 | -5
COc1ccc2nc(C)cc(SCC(=O)N/N=C/c3ccc(O)c(O)c3)c2c1 | 4 | 15 | 5 | 0 | 25 | -2
Clc1ccc(-n2c(SC/C=C/c3ccccc3)nnc2-c2cccnc2)cc1 | 2 | 74* | 0 | 1 | -3 | -5
Cc1cccc(-c2nnc3n2N=C(c2ccccc2)CS3)c1 | 3 | 20 | -1 | 4 | -6 | 2
O=C(OCc1nc2ccc(Cl)cc2n1CCO)c1ccccc1C(=O)c1ccccc1 | 2 | 60* | -2 | 2 | -6 | -1
CCC(C)(C)n1nnnc1CN1CCN(c2ccc(OC)cc2)CC1 | 4 | 6 | 2 | 12 | 11 | 0
CC1(C)CC(CCC(=O)NC(=S)Nc2ccccc2Cl)C(=O)O1 (stereo not drawn) | 3 | -7 | 0 | 3 | 2 | -1
CCOc1ccccc1C(=O)N/N=C/c1cccc2cccnc12 | 5 | 25 | 4 | 3 | 6 | 6
CC(=O)c1c(COC(=O)c2ccc(C)cc2)nc2ccccc2[n+]1[O-] | . | . | -3 | 51* | . | 0
CCc1nnc(NC(=O)C2Cc3ccccc3CN2S(=O)(=O)c2cccs2)s1 (stereo not drawn) | 3 | 53* | -1 | 6 | -25 | 0
CC1CCCN(Cc2cccc(Oc3ccccc3)c2)C1 (stereo not drawn) | 4 | 100* | 3 | 2 | -5 | 2
CCC(/C=C1\Sc2ccc(OC)cc2N1CC)=C\c1sc2ccc(OC)cc2[n+]1CCCS(=O)(=O)[O-] | 21 | 100* | 1 | 13 | 4 | .
O=C(CC(c1ccccc1)c1ccccc1O)NCc1ccco1 (stereo not drawn) | 3 | -2 | -1 | 1 | -3 | 0
CC(=O)Nc1cccc(OCCCNS(=O)(=O)c2ccc(F)cc2)c1 | . | . | -2 | 1 | . | -2
CCN(CC(=O)NC(C)C)C(=O)Cc1ccc(C)c(C)c1 | 4 | -3 | -2 | 5 | -19 | 2
Cc1cc(C)cc(NC(=O)/C=C/c2ccc([N+](=O)[O-])s2)c1 | 7 | 82* | 1 | 50* | 53* | 4
CCOC(=O)c1cc(C(=O)NN)c(=O)[nH]c1C | . | . | -2 | -5 | . | 0
SMILES | MT stabilize HCS | L major viab | Ba/F3 V617F tox | BaF3 tox | APP transl inh | bCat nuc transl
COc1ccc(C(=O)Nc2cccc(OC(=O)c3ccc(C)c(C)c3)c2)cc1 | 22* | -2 | -4 | 0 | -107 | 0
O=C(NN=C1CCCC1)c1ccn[nH]1 | 3 | 14 | -6 | 0 | -85 | -2
Cc1ccc(Cl)cc1NC(=O)COC(=O)c1ccc(COc2ccc3c(C)cc(=O)oc3c2)cc1 | 18 | 55* | 3 | 10 | 9 | .
CCNC(=O)NC(=O)C(C)OC(=O)Cc1coc2cc3c(cc12)CCC3 (stereo not drawn) | 3 | -7 | 0 | 7 | -14 | -2
O=C(Cn1nnc2ccccc21)NNC(=O)c1ccccc1 | . | . | -1 | -1 | . | 1
CC1CC(C)CN(CCCSc2ccccc2)C1 (stereo not drawn) | 5 | 92* | 4 | 5 | -6 | -1

Screening data deposited in PubChem BioAssay by several laboratories.
